Consider one molecule from ChEMBL document CHEMBL5678802, “Small-molecule p21-activated kinase inhibitor PF-3758309 is a potent inhibitor of oncogenic signaling and tumor growth” (Proc Natl Acad Sci U S A, 2010).

The source made the active and inactive calls. The calls are words filed in the database; no cut-off is given here.

The test system of test [1] is HCT-116. The experiment in a line: Antitumor activity against human HCT-116 cells xenografted in nude mouse assessed as reduction in Src phosphorylation at Y527 residue at 15 to 150 mg/kg/day administered via pump for 18 hrs by Reverse-Phase protein array analysis. The test is classed as functional, organism-based. The conditions noted are these: dose 15-150 mg/kg/day. (In general: A xenograft is tissue or cells of one species grown in another, often human tumour cells in immunodeficient mice.)

The subject of test [2] is HCT-116. The experiment in a line: Antitumor activity against human HCT-116 cells xenografted in nude mouse assessed as inhibition of [3H]FLT uptake at 25 mg/kg, po administered once a day for 1 day and measured after 2 hrs post [3H]FLT administration by scintillation counter analysis relative to control. The test is classed as functional. The conditions noted are these: HCT-116, 24 h. In a few lines: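 HCT116 xenograft mice (tumors 300–350 mm3, n = 5 per group) received oral vehicle or compound, with harvests on days 2, 3 and 6. Isoflurane-anesthetized mice were given [3H]FLT (15 nCi/g, i.p.) 2 h before killing. Tumor and liver were weighed, solubilized and scintillation-counted. SUV = C/(ID/W), and uptake is reported as the tumor-to-liver SUV ratio.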

The test system of test [3] is HCT-116. Briefly: Antitumor activity against human HCT-116 cells xenografted in nude mouse assessed as reduction in total Myc level at 15 to 150 mg/kg/day administered via pump for 18 hrs by Reverse-Phase protein array analysis. To be noted: dose 15-150 mg/kg/day. Type of test: functional, organism-based.
Test [4] concerns the target T1, Ribosomal protein S6 kinase alpha-3 (Homo sapiens, UniProt P51812). Briefly: Inhibition of human RSK2 in presence of ATP by cellular assay.
The target in test [5] is Tumour suppressor p53/oncoprotein Mdm2 (Homo sapiens, UniProt P04637+Q00987). Briefly: Inhibition of YFP/YFP variant coding sequence fused p53/Mdm2 (unknown origin) expressed in HEK293 cells incubated for 8 to 24 hrs by fluorescence based analysis. Type of test: cell-based.
Chain of Tumour suppressor p53/oncoprotein Mdm2 (P04637 whole entry, looked up, stated change not applied, the tested form may be a part): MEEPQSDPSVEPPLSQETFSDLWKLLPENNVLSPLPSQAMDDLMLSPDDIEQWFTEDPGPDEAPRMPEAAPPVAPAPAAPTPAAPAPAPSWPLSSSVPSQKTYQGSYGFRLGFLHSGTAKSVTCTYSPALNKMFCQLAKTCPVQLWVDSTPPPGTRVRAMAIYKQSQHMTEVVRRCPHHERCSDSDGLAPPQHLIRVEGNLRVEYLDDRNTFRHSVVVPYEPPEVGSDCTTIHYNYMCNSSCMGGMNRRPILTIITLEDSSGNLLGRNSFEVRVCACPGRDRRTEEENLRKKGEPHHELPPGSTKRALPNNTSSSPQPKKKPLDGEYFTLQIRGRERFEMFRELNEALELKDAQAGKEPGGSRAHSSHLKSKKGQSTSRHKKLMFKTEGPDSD
Chain of Tumour suppressor p53/oncoprotein Mdm2 (Q00987 whole entry, looked up, stated change not applied, the tested form may be a part): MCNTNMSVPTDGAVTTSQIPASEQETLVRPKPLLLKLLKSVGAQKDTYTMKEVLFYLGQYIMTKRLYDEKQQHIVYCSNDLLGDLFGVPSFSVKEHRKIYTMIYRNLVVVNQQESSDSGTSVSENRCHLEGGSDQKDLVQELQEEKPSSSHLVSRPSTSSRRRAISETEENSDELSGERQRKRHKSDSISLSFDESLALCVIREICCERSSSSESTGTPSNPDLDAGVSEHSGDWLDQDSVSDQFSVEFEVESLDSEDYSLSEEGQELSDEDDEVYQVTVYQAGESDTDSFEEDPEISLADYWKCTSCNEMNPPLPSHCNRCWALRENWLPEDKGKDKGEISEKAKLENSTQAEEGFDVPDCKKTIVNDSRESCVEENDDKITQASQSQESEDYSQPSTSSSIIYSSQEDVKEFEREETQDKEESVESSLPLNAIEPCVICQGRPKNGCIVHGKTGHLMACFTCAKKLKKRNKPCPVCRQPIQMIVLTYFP
The test system of another test is HCC70. Briefly: Antiproliferative activity against human HCC70 cells assessed as inhibition of cell proliferation incubated for 3 days by CellTiter-Glo Luminescent Cell Viability Assay. The conditions noted are these: HCC70, 72 h. The test is classed as functional, cell-based. In a few lines: (§1)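 Cancer cell lines seeded in 384-well plates on day 1; compound added on day 2 and left for 3 days. On day 5 all medium was aspirated, and viable cells were quantified by CellTiter-Glo luminescence, which measures cellular ATP. Dose-dependent effects on proliferation were determined.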

For a further test, the system named is SK-MES-1. Briefly: Antiproliferative activity against human SK-MES-1 cells assessed as inhibition of cell proliferation incubated for 3 days by CellTiter-Glo Luminescent Cell Viability Assay. To be noted: SK-MES-1, 72 h. Type of test: functional, cell-based. The method in brief:
(§2)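 Cells of each line were plated in 384-well plates on day 1 and exposed to compound from day 2 for 3 days. On day 5 all medium was aspirated. Viable cell number was read by CellTiter-Glo luminescence, which quantifies cellular ATP.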
A general note: In ATP-based viability assays light output follows the ATP content of the culture.

For test [6], the target named is T1, Ribosomal protein S6 kinase alpha-3. The experiment in a line: Inhibition of human RSK2 in presence of ATP relative to control. The conditions noted are these: concentration not given here.
A further test concerns NCI-H358. Briefly: Antiproliferative activity against human NCI-H358 cells assessed as inhibition of cell proliferation incubated for 3 days by CellTiter-Glo Luminescent Cell Viability Assay. Type of test: functional, cell-based. To be noted: NCI-H358, 72 h. The method in brief: as §2
The target of test [7] is High affinity nerve growth factor receptor (Homo sapiens, UniProt P04629). Briefly: Inhibition of human TRKa in presence of ATP by cellular assay.
Chain of High affinity nerve growth factor receptor (P04629 whole entry): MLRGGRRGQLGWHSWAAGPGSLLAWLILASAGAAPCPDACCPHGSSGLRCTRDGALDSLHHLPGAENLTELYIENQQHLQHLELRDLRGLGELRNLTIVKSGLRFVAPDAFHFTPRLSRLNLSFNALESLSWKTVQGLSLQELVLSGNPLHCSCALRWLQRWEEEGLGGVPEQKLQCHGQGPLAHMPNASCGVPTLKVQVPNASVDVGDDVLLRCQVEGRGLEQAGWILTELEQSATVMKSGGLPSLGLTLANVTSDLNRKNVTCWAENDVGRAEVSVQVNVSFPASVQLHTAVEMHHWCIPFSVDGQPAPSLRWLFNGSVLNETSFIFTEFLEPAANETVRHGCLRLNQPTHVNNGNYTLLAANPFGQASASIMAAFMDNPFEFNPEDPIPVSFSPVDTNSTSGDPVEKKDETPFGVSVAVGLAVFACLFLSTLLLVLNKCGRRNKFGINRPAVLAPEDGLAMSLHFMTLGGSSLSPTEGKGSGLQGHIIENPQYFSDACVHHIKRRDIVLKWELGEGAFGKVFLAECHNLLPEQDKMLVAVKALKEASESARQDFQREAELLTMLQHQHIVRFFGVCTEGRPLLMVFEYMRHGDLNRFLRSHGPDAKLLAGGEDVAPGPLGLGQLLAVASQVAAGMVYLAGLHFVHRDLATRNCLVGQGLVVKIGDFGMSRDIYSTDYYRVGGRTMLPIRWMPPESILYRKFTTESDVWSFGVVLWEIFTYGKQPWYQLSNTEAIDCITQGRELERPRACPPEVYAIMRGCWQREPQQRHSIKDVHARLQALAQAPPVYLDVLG
The target of test [8] is RAC-gamma serine/threonine-protein kinase (Homo sapiens, UniProt Q9Y243). Briefly: Inhibition of human AKT3 assessed as inhibition constant in presence of ATP.
Chain of RAC-gamma serine/threonine-protein kinase (Q9Y243 whole entry): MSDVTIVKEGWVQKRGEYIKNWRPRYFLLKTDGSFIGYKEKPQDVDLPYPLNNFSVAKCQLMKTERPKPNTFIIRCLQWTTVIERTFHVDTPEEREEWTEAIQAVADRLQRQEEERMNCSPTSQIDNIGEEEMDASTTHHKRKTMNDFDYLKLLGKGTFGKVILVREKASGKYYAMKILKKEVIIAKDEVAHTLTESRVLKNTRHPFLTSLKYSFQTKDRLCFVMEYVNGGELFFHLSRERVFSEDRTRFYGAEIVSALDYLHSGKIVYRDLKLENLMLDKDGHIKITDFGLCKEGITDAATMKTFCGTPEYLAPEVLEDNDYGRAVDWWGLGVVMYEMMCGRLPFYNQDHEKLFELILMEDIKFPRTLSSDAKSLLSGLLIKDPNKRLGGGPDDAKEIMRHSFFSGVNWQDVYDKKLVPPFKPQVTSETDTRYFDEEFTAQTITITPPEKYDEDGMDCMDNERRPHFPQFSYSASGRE
In the next test the test system is NCI-H1666. The experiment in a line: Antiproliferative activity against human NCI-H1666 cells assessed as inhibition of cell proliferation incubated for 3 days by CellTiter-Glo Luminescent Cell Viability Assay. Type of test: functional, cell-based. To be noted: NCI-H1666, 72 h. The method in brief: as §2
Test [9] deals with Protein kinase C beta type (Homo sapiens, UniProt P05771). Briefly: Inhibition of human PKCbeta1 in presence of ATP by cellular assay.
Chain of Protein kinase C beta type (P05771 whole entry): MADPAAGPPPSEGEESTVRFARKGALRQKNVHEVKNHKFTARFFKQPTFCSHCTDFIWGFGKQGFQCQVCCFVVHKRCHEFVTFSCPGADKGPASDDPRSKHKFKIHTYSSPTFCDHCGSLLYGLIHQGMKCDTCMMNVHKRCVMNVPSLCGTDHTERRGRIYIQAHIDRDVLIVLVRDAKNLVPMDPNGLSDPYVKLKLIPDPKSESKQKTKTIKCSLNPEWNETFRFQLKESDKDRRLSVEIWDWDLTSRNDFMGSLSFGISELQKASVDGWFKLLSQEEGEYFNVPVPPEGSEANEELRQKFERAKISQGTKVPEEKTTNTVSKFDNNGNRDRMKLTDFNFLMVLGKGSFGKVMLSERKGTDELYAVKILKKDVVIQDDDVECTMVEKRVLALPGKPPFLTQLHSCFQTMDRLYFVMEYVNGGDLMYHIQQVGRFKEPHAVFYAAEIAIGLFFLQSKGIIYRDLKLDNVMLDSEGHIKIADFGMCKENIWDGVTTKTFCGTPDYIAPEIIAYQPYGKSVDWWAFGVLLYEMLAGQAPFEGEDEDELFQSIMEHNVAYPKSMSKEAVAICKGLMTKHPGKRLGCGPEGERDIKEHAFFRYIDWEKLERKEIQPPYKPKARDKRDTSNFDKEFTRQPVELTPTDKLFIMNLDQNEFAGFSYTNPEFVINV
Test [10] deals with HCT-116. Briefly: Antitumor activity against human HCT-116 cells xenografted in nude mouse assessed as reduction in STAT6 phosphorylation at Y641 residue at 15 to 150 mg/kg/day administered via pump for 18 hrs by Reverse-Phase protein array analysis. To be noted: dose 15-150 mg/kg/day. The test is classed as functional, organism-based.
A further test deals with LS174T. The experiment in a line: Antiproliferative activity against human LS174T cells assessed as inhibition of cell proliferation incubated for 3 days by CellTiter-Glo Luminescent Cell Viability Assay. The test is classed as functional, cell-based. The conditions noted are these: 72 h. The method in brief:
as §1

The target of test [11] is T2, Receptor-type tyrosine-protein kinase FLT3 (Homo sapiens, UniProt P36888).
T2 sequence (P36888 whole entry): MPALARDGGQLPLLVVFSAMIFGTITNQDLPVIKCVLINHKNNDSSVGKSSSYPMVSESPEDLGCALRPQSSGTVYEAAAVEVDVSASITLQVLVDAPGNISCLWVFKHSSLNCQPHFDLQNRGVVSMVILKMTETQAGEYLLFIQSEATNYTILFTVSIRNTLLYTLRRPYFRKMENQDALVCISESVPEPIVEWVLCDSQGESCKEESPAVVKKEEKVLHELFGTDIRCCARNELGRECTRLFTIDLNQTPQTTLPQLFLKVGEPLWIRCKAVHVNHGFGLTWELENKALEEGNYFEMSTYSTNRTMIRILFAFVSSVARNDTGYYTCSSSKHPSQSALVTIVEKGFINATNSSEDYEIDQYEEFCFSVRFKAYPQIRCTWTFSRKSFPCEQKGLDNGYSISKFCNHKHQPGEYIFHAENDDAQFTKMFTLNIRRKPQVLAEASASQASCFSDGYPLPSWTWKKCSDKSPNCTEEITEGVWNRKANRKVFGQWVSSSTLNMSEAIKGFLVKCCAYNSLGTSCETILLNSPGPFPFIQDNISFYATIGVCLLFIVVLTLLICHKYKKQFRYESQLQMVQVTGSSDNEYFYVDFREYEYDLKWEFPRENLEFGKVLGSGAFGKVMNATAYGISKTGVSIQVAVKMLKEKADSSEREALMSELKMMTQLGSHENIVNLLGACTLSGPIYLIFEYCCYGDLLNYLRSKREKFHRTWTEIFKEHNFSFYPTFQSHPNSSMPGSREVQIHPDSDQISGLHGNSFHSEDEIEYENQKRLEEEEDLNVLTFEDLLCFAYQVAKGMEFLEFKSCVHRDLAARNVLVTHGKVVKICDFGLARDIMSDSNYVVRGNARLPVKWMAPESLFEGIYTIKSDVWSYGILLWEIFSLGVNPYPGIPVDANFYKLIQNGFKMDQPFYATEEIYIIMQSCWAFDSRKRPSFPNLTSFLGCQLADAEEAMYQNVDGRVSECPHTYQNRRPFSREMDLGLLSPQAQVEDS
Briefly: Inhibition of human FLT3 in presence of ATP.

Test [12] deals with Proto-oncogene tyrosine-protein kinase Src (Homo sapiens, UniProt P12931). The experiment in a line: Inhibition of human SRC in presence of ATP relative to control. The conditions noted are these: concentration not given here.
Chain of Proto-oncogene tyrosine-protein kinase Src (P12931 2-536 limits assumed): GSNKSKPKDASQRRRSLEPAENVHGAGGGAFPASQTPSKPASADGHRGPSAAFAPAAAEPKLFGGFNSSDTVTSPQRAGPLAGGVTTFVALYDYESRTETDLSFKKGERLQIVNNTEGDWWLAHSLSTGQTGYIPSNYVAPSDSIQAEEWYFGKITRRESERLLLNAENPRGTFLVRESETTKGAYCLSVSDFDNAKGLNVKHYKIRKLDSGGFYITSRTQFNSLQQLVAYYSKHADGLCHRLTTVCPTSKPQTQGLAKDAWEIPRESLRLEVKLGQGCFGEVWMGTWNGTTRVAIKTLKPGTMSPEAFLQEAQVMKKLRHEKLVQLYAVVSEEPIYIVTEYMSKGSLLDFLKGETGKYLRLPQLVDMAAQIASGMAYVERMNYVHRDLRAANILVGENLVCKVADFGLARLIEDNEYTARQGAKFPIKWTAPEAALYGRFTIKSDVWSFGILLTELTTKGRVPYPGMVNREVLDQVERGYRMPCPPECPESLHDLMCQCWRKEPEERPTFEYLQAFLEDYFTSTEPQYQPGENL
A further test has as its system A549. The experiment in a line: Antitumor activity against human A549 cells xenografted in nude mouse assessed as tumor growth inhibition at 10 mg/kg, po administered once daily for 9 to 18 days relative to control. The test is classed as functional. The conditions noted are these: time 9-18 day, read-out: TGI. In a few lines:
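Tumor cells were implanted s.c. into the right flank of female nu/nu nude mice aged 6–8 weeks. Animals were randomized into treatment groups once tumors were established (example: day 8 postimplant, about 170 mm3, animals >22 g). Compound in 0.5% methylcellulose was given by oral gavage. Tumors were measured with calipers two to three times per week.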

A further test concerns NCI-H1395. Briefly: Inhibition of anchorage independent cell growth in human NCI-H1395 cells incubated for 6 days by Alamar blue reagent based fluorescence plate reader analysis. Type of test: functional. The conditions noted are these: NCI-H1395, 144 h.

As usually defined, the IC50 is the point on the concentration scale where inhibition reaches its midpoint. A word on the inhibition: it is the drop in the measured response relative to a control, in per cent. Broadly, the Ki is a measure of affinity in units of concentration, obtained from inhibition or displacement.

T1 sequence (P51812 whole entry, the tested form may be a part): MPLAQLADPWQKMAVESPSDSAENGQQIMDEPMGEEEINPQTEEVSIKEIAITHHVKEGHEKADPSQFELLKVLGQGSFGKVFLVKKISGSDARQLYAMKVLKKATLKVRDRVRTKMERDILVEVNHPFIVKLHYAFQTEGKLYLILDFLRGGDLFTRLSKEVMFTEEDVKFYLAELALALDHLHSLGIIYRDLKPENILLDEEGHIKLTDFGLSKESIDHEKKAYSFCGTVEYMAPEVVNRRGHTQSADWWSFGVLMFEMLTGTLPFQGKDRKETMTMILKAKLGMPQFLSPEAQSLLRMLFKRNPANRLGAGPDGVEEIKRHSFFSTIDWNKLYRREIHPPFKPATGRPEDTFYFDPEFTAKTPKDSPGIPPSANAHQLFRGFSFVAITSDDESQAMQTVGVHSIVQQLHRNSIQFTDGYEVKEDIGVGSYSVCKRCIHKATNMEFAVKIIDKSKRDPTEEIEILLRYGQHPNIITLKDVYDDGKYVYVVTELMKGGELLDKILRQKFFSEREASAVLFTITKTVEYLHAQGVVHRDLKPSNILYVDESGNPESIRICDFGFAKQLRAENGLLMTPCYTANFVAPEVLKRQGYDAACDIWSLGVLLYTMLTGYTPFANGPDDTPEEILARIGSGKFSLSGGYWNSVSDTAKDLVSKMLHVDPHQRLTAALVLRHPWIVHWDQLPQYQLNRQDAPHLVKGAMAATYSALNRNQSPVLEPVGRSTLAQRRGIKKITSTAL

As for `Cc1nc(Nc2n[nH]c3c2CN(C(=O)N[C@H](CN(C)C)c2ccccc2)C3(C)C)c2sccc2n1` [PF-03758309], the outcome with HCT-116 [1], with HCT-116 [3] and with HCT-116 [10] was Active. Further, the inhibition in vivo at 25 mg/kg in the test on HCT-116 [2] was 33.8%. The IC50 in test [4] worked out at 171 nM; in test [5] it was 5.6 nM; in the test with HCC70, 0.23 nM; with SK-MES-1 it was 3.2 nM; in the test with NCI-H358 it was 11 nM; in test [7], 2410 nM. In addition, the IC50 with NCI-H1666 amounted to 3.8 nM; in test [9], 2490 nM; with LS174T, 7.2 nM; in test [11], 96 nM; in the test on NCI-H1395 it was 7.62 nM. Also, the values for the inhibition in test [6] and in test [12] were 101% and 96%, respectively. The Ki in test [8] amounted to 172 nM. Further, in the test on A549, the inhibition in vivo at 10 mg/kg was 71%.
